Test results reported in ChEMBL document CHEMBL4152356, “Amphipathic sulfonamidobenzamides mimicking small antimicrobial marine natural products; investigation of antibacterial and anti-biofilm activity against antibiotic resistant clinical isolates” (Bioorg Med Chem, 2018).
Activity calls are given as the source filed them.

What was measured:
Staphylococcus aureus [1] = assay: Antibacterial activity against Staphylococcus aureus ATCC 9144 after 48 hrs by microdilution method; type: functional; details: ATCC 9144, 48 h
Procedure, shortened: (§1)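 Broth microdilution (CLSI M07-A9, modified) in Mueller-Hinton broth; inoculum about 2.5-3 × 10^4 cells/ml mixed 1:1 with serial compound dilutions. Stock solutions in up to 100% DMSO, final DMSO ≤1%. Incubated 35 °C for 48 h.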

[2] = test system: Staphylococcus epidermidis; assay: Antibacterial activity against methicillin resistant Staphylococcus epidermidis RP62A ATCC 35984/CCUG 31568 after 48 hrs by microdilution method; type: functional; details: RP62A ATCC 35984/CCUG 31568, 48 h
Procedure, shortened: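 Broth microdilution (modified CLSI M07-A9) against the MRSE reference strain. Inoculum of about 2.5-3 × 10^4 cells/ml in Mueller-Hinton broth mixed 1:1 with serial compound dilutions; final DMSO ≤1%. Incubated 35 °C, 48 h.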

Bacillus subtilis [3] = assay: Antibacterial activity against Bacillus subtilis 168 ATCC 23857 after 48 hrs by microdilution method; type: functional; details: subsp. subtilis str. 168 ATCC 23857, 48 h; procedure, shortened: as §1
[4] = test system: Corynebacterium glutamicum; assay: Antibacterial activity against Corynebacterium glutamicum ATCC 13032 after 48 hrs by microdilution method; type: functional; details: ATCC 13032, 48 h; procedure, shortened: as §1
Escherichia coli [5] = assay: Antibacterial activity against Escherichia coli ATCC 25922 after 48 hrs by microdilution method; type: functional; details: ATCC 25922, 48 h; procedure, shortened: as §1
Pseudomonas aeruginosa [6] = assay: Antibacterial activity against Pseudomonas aeruginosa PAO1 DSM 19880 ATCC 15692 after 48 hrs by microdilution method; type: functional; details: PAO1 DSM 19880 ATCC 15692, 48 h; procedure, shortened: as §1
Erythrocyte = assay: Hemolytic activity against human RBC measured after 1 hr; type: cell-based
Procedure, shortened: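 Washed human RBCs from a healthy donor (heparinized) at 10% in PBS pH 7.4, mixed 9:1 with serial compound dilutions, 37 °C for 1 h. Baseline set by 0.5% DMSO in 50% PBS, 100% lysis by 0.05% Triton X-100. EC50 is the concentration giving 50% lysis.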

MRC5 = assay: Cytotoxicity against human MRC5 cells after 72 hrs by MTS assay; type: cell-based; details: MRC5, 72 h
Procedure, shortened: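 MRC-5 lung fibroblasts in DMEM with 10% FBS, 37 °C, 5% CO2; seeded at 4000 cells/well, adhered 24 h, medium replaced. Two-fold dilutions up to 100 µg/ml for 72 h, then MTS for 1 h and absorbance at 485 nm. Controls were 1% DMSO (negative) and 0.5% Triton X-100 (positive). EC50 is the concentration giving 50% inhibition of survival.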

[7] = Selectivity index, ratio of EC50 for human RBC to MIC for methicillin resistant Staphylococcus epidermidis RP62A ATCC 35984/CCUG 31568; type: toxicity; details: human red blood cells (RBC), read-out: Selectivity Index
Procedure, shortened: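 SI = hemolytic EC50 / MRSE MIC. Hemolysis: washed human RBCs (heparinized blood, healthy adult donor) at 10% in PBS pH 7.4, mixed 9:1 with serial compound dilutions, 37 °C for 1 h. 0.05% Triton X-100 set 100% lysis, 0.5% DMSO set baseline. MIC from MHB microdilution, 35 °C, […].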

Staphylococcus aureus [8] = assay: Antibacterial activity against Staphylococcus aureus clinical isolates after 24 hrs by microdilution method; type: functional
Procedure, shortened: (§2)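 Clinical isolate screen by broth microdilution with about 1-1.2 × 10^6 cells/ml and 24 h incubation. MIC is the lowest concentration with no growth. For isolate collections, MIC90 is the MIC inhibiting ≥90% of isolates. Multidrug resistance was defined as resistance to at least […] antimicrobial class.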

Enterococcus sp. = assay: Antibacterial activity against Enterococcus sp. clinical isolates after 24 hrs by microdilution method; type: functional; procedure, shortened: as §2
Escherichia coli [9] = assay: Antibacterial activity against Escherichia coli clinical isolates after 24 hrs by microdilution method; type: functional; procedure, shortened: as §2
Pseudomonas aeruginosa [10] = assay: Antibacterial activity against Pseudomonas aeruginosa clinical isolates after 24 hrs by microdilution method; type: functional; procedure, shortened: as §2
Klebsiella pneumoniae = assay: Antibacterial activity against Klebsiella pneumoniae clinical isolates after 24 hrs by microdilution method; type: functional; procedure, shortened: as §2
[11] = test system: Staphylococcus epidermidis; assay: Antibiofilm activity against Staphylococcus epidermidis RP62A ATCC 35984/CCUG 31568 incubated for 24 +/- 2 hrs by crystal violet staining based assay; type: functional
Procedure, shortened: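 Mature S. epidermidis RP62A biofilms: filtered overnight TSB culture adjusted to 2 McFarland, diluted in TSB with 1% glucose to about 6 × 10^6 CFU/ml, grown 24 ± 2 h at 37 °C static, then PBS-washed. Compounds in 50% TSBglu added for 24 ± 2 h at 37 °C. Biomass given as % of untreated control; ≥90% eradication threshold. Compounds tested at 2x, 5x and 10x MIC, 4-8 parallels on 2-3 plates, highest and lowest values excluded.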

Bacillus subtilis [12] = assay: Induction of membrane disruption in Bacillus subtilis 168 expressing luciferase at 12.5 ug/ml measured up to 60 secs by luminescence assay; type: functional, organism-based; details: subsp. subtilis str. 168
Procedure, shortened: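 Luminescence followed up to […]. Fold induction is maximal luminescence relative to chlorhexidine control (31 or 20 µg/ml). Mean ± SD of two experiments.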

[13] = Solubility of the compound in PBS

Structure (SMILES): CN(c1cccc(C(=O)NCCNC(=N)N)c1)S(=O)(=O)c1cc(C(C)(C)C)cc(C(C)(C)C)c1.Cl
- MIC (Staphylococcus aureus [1]): 4 µg/mL
- MIC [2]: 4 µg/mL
- MIC (Bacillus subtilis [3]): 4 µg/mL
- MIC [4]: 2 µg/mL
- MIC (Escherichia coli [5]): 32 µg/mL
- MIC (Pseudomonas aeruginosa [6]): 32 µg/mL
- EC50 (Erythrocyte): 95 µg/mL
- EC50 (MRC5): 91 µg/mL
- selectivity ratio [7]: 24
- MIC (Staphylococcus aureus [8]): 8 µg/mL
- MIC (Enterococcus sp.): 16 µg/mL
- MIC (Escherichia coli [9]): 32 µg/mL
- MIC (Pseudomonas aeruginosa [10]): 32 µg/mL
- MIC (Klebsiella pneumoniae): 64 µg/mL
- MBIC=>90 [11]: 40 µg/mL
- Activity (Bacillus subtilis [12]): Active

Structure (SMILES): COc1c(C(C)(C)C)cc(S(=O)(=O)Nc2ccc(C(=O)NCCNC(=N)N)cc2)cc1C(C)(C)C.Cl
- MIC (Staphylococcus aureus [1]): 4 µg/mL
- MIC [2]: 4 µg/mL
- MIC (Bacillus subtilis [3]): 4 µg/mL
- MIC [4]: 4 µg/mL
- MIC (Escherichia coli [5]): 32 µg/mL
- MIC (Pseudomonas aeruginosa [6]): 64 µg/mL
- EC50 (Erythrocyte): 64 µg/mL
- EC50 (MRC5): > 100 µg/mL
- selectivity ratio [7]: 16
- MIC (Staphylococcus aureus [8]): 8 µg/mL
- MIC (Enterococcus sp.): 64 µg/mL
- MIC (Escherichia coli [9]): > 128 µg/mL
- MIC (Pseudomonas aeruginosa [10]): 32 µg/mL
- MIC (Klebsiella pneumoniae): > 128 µg/mL
- MBIC=>90 [11]: 40 µg/mL
- solubility [13]: > 64 µg/mL

Structure (SMILES): Cc1cc(C(=O)NCCNC(=N)N)ccc1NS(=O)(=O)c1cc(C(C)(C)C)cc(C(C)(C)C)c1.Cl
- MIC (Staphylococcus aureus [1]): 8 µg/mL
- MIC [2]: 4 µg/mL
- MIC (Bacillus subtilis [3]): 8 µg/mL
- MIC [4]: 4 µg/mL
- MIC (Escherichia coli [5]): 32 µg/mL
- MIC (Pseudomonas aeruginosa [6]): > 128 µg/mL
- EC50 (Erythrocyte): 104 µg/mL
- EC50 (MRC5): 56 µg/mL
- selectivity ratio [7]: 26
- MIC (Staphylococcus aureus [8]): 8 µg/mL
- MIC (Enterococcus sp.): 32 µg/mL
- MIC (Escherichia coli [9]): 64 µg/mL
- MIC (Pseudomonas aeruginosa [10]): 64 µg/mL
- MIC (Klebsiella pneumoniae): > 128 µg/mL
- MBIC=>90 [11]: 40 µg/mL

Structure (SMILES): CC(C)(C)c1cc(C(C)(C)C)cc(S(=O)(=O)Nc2ccc(C(=O)NCCNC(=N)N)cc2)c1.Cl
- MIC (Staphylococcus aureus [1]): 4 µg/mL
- MIC [2]: 4 µg/mL
- MIC (Bacillus subtilis [3]): 8 µg/mL
- MIC [4]: 4 µg/mL
- MIC (Escherichia coli [5]): 32 µg/mL
- MIC (Pseudomonas aeruginosa [6]): 64 µg/mL
- EC50 (Erythrocyte): 64 µg/mL
- EC50 (MRC5): > 100 µg/mL
- selectivity ratio [7]: 16
- MIC (Staphylococcus aureus [8]): 8 µg/mL
- MIC (Enterococcus sp.): 32 µg/mL
- MIC (Escherichia coli [9]): > 128 µg/mL
- MIC (Pseudomonas aeruginosa [10]): > 128 µg/mL
- MIC (Klebsiella pneumoniae): > 128 µg/mL
- MBIC=>90 [11]: 40 µg/mL
- solubility [13]: > 64 µg/mL

Structure (SMILES): Cl.N=C(N)NCCNC(=O)c1ccc(NS(=O)(=O)c2cc(C(F)(F)F)cc(C(F)(F)F)c2)cc1
- MIC (Staphylococcus aureus [1]): > 128 µg/mL
- MIC [2]: > 128 µg/mL
- MIC (Bacillus subtilis [3]): > 128 µg/mL
- MIC [4]: > 128 µg/mL
- MIC (Escherichia coli [5]): > 128 µg/mL
- MIC (Pseudomonas aeruginosa [6]): > 128 µg/mL
- EC50 (Erythrocyte): 64 µg/mL
- EC50 (MRC5): > 100 µg/mL
- solubility [13]: > 64 µg/mL

Structure (SMILES): CC(C)(C)c1cc(C(C)(C)C)cc(S(=O)(=O)Nc2cccc(C(=O)NCCNC(=N)N)c2)c1.Cl
- MIC (Staphylococcus aureus [1]): 8 µg/mL
- MIC [2]: 8 µg/mL
- MIC (Bacillus subtilis [3]): 8 µg/mL
- MIC [4]: 4 µg/mL
- MIC (Escherichia coli [5]): 32 µg/mL
- MIC (Pseudomonas aeruginosa [6]): 32 µg/mL
- EC50 (Erythrocyte): 92 µg/mL
- EC50 (MRC5): > 100 µg/mL
- selectivity ratio [7]: 12
- MIC (Staphylococcus aureus [8]): 8 µg/mL
- MIC (Enterococcus sp.): 32 µg/mL
- MIC (Escherichia coli [9]): 64 µg/mL
- MIC (Pseudomonas aeruginosa [10]): 64 µg/mL
- MIC (Klebsiella pneumoniae): 128 µg/mL
- MBIC=>90 [11]: 40 µg/mL
